Results taken from ChEMBL document CHEMBL4033799, “Stable and Long-Lasting, Novel Bicyclic Peptide Plasma Kallikrein Inhibitors for the Treatment of Diabetic Macular Edema” (J Med Chem, 2018).

Assays:
[1] = target: Coagulation factor XI (Homo sapiens, UniProt P03951); assay: Inhibition of human factor 11a using fluorogenic peptide as substrate by fluorescence based assay
In short: (§1)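 Human serine proteases were assayed with substrates and conditions set by each supplier's recommendations. Peptides were first screened at 50 μM. Where inhibition was detected, Ki was determined from activity across peptide concentrations using a tight-binding rate equation.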

[2] = target: Kallikrein-1 (Homo sapiens, UniProt P06870); assay: Inhibition of recombinant human C-terminal His-tagged KLK1 (1 to 262 residues) expressed in HEK293 cells using fluorogenic PFR-AMC peptide as substrate by fluorescence based assay; in short: as §1
[3] = Half life in Sprague-Dawley rat at 5 mg/kg, iv by LC-MS/MS analysis; assay type: ADME, organism-based; details: in vivo
In short: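 Groups of 2 male Sprague-Dawley rats were dosed IV at 5 mg/kg. Serial tail-vein blood was drawn into EDTA at 5–240 min, and plasma peptide was quantified by LC-MS/MS against 16–4000 ng/mL calibration lines in rat plasma. AUC was calculated by the trapezoidal method.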

[4] = target: T1, Coagulation factor XII (Homo sapiens, UniProt P00748); assay: Inhibition of human factor 12a using fluorogenic peptide as substrate by fluorescence based assay; in short: as §1
T1 sequence (P00748 whole entry): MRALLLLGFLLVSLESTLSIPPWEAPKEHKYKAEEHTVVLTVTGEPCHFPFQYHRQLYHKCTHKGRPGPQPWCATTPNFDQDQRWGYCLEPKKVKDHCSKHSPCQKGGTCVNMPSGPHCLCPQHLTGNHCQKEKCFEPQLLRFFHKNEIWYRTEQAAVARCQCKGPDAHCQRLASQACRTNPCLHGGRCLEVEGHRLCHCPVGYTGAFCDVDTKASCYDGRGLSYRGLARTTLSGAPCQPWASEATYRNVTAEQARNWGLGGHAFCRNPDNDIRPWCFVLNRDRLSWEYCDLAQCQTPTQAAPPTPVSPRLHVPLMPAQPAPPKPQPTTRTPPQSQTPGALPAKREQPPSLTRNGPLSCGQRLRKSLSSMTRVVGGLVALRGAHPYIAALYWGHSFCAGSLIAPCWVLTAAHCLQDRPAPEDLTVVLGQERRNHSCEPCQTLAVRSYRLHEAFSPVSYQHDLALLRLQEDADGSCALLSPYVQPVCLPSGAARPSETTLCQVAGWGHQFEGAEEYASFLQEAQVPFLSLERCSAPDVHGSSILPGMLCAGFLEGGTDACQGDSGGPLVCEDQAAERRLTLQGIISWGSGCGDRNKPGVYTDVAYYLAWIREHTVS

[5] = target: T2, Kallikrein-12 (Homo sapiens, UniProt Q9UKR0); assay: Inhibition of recombinant human C-terminal 10His-tagged KLK12 (18 to 248 residues) expressed in mouse NS0 cells using fluorogenic Boc-VPR-AMC peptide as substrate by fluorescence based assay; in short: as §1
T2 sequence (Q9UKR0 whole entry): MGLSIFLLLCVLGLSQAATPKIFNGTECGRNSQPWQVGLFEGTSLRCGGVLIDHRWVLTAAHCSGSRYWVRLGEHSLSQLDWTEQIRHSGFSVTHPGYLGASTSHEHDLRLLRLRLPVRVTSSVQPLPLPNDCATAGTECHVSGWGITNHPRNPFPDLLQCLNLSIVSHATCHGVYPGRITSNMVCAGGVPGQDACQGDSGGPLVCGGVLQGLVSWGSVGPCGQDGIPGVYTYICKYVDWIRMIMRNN

[6] = Inhibition of dog plasma kallikrein using fluorogenic H-Pro-Phe-Arg-AMC peptide as substrate preincubated for 15 mins followed by substrate addition measured by fluorescence-based assay; details: read-out: Ki(app)
[7] = Half life in human plasma at 4 uM measured up to 24 hrs by LC-MS/MS analysis; assay type: ADME, cell-free
In short: (§2)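 Peptide from a 0.16 mM DMSO stock was added to human, rat or mouse plasma (final 4 μM) or to homogenized human vitreous (final 1 μM), with internal standard. Samples were incubated at 37 °C for up to 24 h and extracted with water/acetonitrile/methanol 1:3:3.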

[8] = Volume of distribution at steady state in Sprague-Dawley rat at 5 mg/kg, iv measured up to 240 mins post dose by LC-MS/MS analysis; assay type: ADME, organism-based; details: in vivo, read-out: Vdss
In short: (§3)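 Male Sprague-Dawley rats, 2 per group, given 5 mg/kg intravenously. Blood sampled through tail-vein cannulae at 5, 10, 20, 30, 60, 120, 180 and 240 min into EDTA tubes and spun to plasma.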

[9] = target: T3, Kallikrein-5 (Homo sapiens, UniProt Q9Y337); assay: Inhibition of recombinant human C-terminal 10His-tagged KLK5 (67 to 293 residues) expressed in mouse NS0 cells using fluorogenic Boc-VPR-AMC peptide as substrate after 5 mins by fluorescence based assay; in short: as §1
T3 sequence (Q9Y337 whole entry): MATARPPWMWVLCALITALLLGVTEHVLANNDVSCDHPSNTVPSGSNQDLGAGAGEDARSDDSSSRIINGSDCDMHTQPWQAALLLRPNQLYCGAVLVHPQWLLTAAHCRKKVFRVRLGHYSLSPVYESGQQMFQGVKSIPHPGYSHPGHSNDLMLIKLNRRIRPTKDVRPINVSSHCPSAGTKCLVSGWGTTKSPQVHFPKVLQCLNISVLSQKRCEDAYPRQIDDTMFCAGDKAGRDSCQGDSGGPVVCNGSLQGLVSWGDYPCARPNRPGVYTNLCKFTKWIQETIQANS

[10] = Plasma clearance in Sprague-Dawley rat at 5 mg/kg, iv measured up to 240 mins post dose by LC-MS/MS analysis; assay type: ADME, organism-based; in short: as §3
[11] = Half life in human vitreous humor at 1 uM measured up to 24 hrs by LC-MS/MS analysis; assay type: ADME, tissue-based; in short: as §2
[12] = target: T4, Cathepsin G (Homo sapiens, UniProt P08311); assay: Inhibition of recombinant human Cathepsin-G
T4 sequence (P08311 whole entry): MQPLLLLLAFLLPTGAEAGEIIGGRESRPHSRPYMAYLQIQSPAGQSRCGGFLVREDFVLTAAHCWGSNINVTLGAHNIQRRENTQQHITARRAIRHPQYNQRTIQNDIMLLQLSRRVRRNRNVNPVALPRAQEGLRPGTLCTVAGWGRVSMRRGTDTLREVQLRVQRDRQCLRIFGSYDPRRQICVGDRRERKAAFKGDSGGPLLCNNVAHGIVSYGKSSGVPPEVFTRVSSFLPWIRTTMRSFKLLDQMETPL
In short: (§4)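 Panel of human serine proteases. Substrates and assay conditions followed each supplier's recommendations. Peptides were first screened at 50 μM. Where inhibition was detectable, hydrolytic activity was measured across a range of peptide concentrations. Ki was obtained by fitting to the tight-binding inhibitor rate equation.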

[13] = target: Kallikrein-6 (Homo sapiens, UniProt Q92876); assay: Inhibition of recombinant human C-terminal His-tagged KLK6 isoform 1 (1 to 244 residues) expressed in HEK293 cells using fluorogenic Boc-QARAMC peptide as substrate by fluorescence based assay; in short: as §1
[14] = target: Coagulation factor X (Homo sapiens, UniProt P00742); assay: Inhibition of recombinant human C-terminal 10His-tagged factor Xa (24 to 488 residues) expressed in baculovirus derived insect sf21 cells using fluorogenic Mca-RPKPVE-Nval-WRK(Dnp)-NH2 peptide as substrate by fluorescence based assay; in short: as §1
[15] = target: Prothrombin (Homo sapiens, UniProt P00734); assay: Inhibition of recombinant human alpha thrombin using fluorogenic peptide as substrate by fluorescence based assay; in short: as §4

Row | SMILES | Ki [1] [µM] | Ki ([2]; hek293) [µM] | half-life [3] [h] | Ki [4] [µM] | Ki [5] [µM] | Ki [6] [µM] | half-life at 4 µM [7] [h] | Vd [8] [L/kg] | Ki [9] [µM] | clearance [10] [mL/min/kg] | half-life at 1 µM [11] [h] | Ki [2] [µM] | Ki [12] [µM] | Ki [13] [µM] | Ki [14] [µM] | Ki [15] [µM]
1 | CC(=O)N[C@H]1CSCc2cc3cc(c2)CSC[C@H](NC(=O)[C@H](CCCCNC(=N)N)NC(=O)[C@H](Cc2ccc(O)cc2)NC(=O)[C@@H]2CCN2C(=O)[C@H](Cc2ccccc2)NC(=O)[C@H](CO)NC1=O)C(=O)N[C@@H](C)CN[C@@H](Cc1cnc[nH]1)C(=O)N[C@@H](CCC(N)=O)C(=O)N[C@@H](CC(=O)O)C(=O)N[C@@H](CC(C)C)C(=O)N[C@H](C(=O)O)CSC3 | > 50 | > 50 | 0.8 | > 50 | > 50 | 0.08 | > 24 | 0.44 | > 50 | 6.2 | > 24 |  |  |  |  | 
2 | CC[C@H](C)[C@@H]1NC(=O)[C@H](CC(=O)O)NC(=O)[C@@H]2CCCN2C(=O)[C@H](Cc2ccc(O)cc2)NC(=O)[C@H](Cc2ccc(O)cc2)NC(=O)[C@H](C(C)C)NC(=O)[C@@H]2CSCc3cc(cc(c3)CSC[C@@H](C(=O)N[C@@H](C)C(=O)N(C)CC(=O)N(C)CC(=O)N(C)CC(=O)N[C@H](CCCNC(=N)N)C(=O)N[C@H](CCCNC(=N)N)C(=O)O)NC1=O)CSC[C@H](NC(C)=O)C(=O)N[C@@H](CO)C(=O)N[C@@H](Cc1ccccc1)C(=O)N1CCC1C(=O)N[C@@H](Cc1ccc(O)cc1)C(=O)N[C@@H](CCCCNC(=N)N)C(=O)N2 (stereo partly specified) | 0.5 |  |  | > 50 | > 50 | 0.022 |  |  | 0.8 |  |  | 50 | > 50 | > 50 | 23 | > 50
3 | CC(=O)N[C@H]1CSCc2cc3cc(c2)CSC[C@H](C(=O)N[C@@H](C)C(=O)N(C)CC(=O)N(C)CC(=O)N(C)CC(=O)N[C@H](CCCNC(=N)N)C(=O)N[C@H](CCCNC(=N)N)C(=O)O)NC(=O)[C@H](CC(C)C)NC(=O)[C@@H]2CCCN2C(=O)[C@H](C)NC(=O)[C@H](CC(=O)O)NC(=O)[C@H](Cc2c[nH]c4ccccc24)NC(=O)[C@@H]2CCCN2C(=O)[C@H](CSC3)NC(=O)[C@H](Cc2c[nH]c3ccccc23)NC(=O)[C@@H]2CCCN2C(=O)[C@H](CC(N)=O)NC(=O)[C@H](Cc2c[nH]c3ccccc23)NC(=O)[C@H]([C@@H](C)O)NC(=O)[C@H](CC(N)=O)NC1=O | > 50 | > 50 | 1.3 | > 50 | > 50 | 0.5 | > 24 | 0.93 | 50 | 8.2 | > 24 |  | > 50 | > 50 | > 50 | > 50
